# Measured values published in ChEMBL document CHEMBL1817556, “Substituted lactam and cyclic azahemiacetals modulate Pseudomonas aeruginosa quorum sensing” (Bioorg Med Chem, 2011).
# What was measured:
# [1] = target: T1, Acyl-homoserine-lactone synthase (Pseudomonas aeruginosa (strain ATCC 15692 / PAO1 / 1C / PRS 101 / LMG12228)) (UniProt P33883); experiment: Modulation of Pseudomonas aeruginosa lacZ-fused lasI expressed in Escherichia coli DH5alpha co-expressing pBAD-lasR assessed as 3-oxo-C12-AHL-induced effect at 0.81 mM after 3 hrs by beta-galactosidase assay relative to control
# T1 sequence (whole entry): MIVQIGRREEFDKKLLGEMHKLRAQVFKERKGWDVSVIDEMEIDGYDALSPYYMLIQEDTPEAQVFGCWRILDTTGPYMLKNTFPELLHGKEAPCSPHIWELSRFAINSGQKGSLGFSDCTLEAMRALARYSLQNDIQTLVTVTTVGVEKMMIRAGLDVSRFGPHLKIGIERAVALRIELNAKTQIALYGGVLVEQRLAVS
# In short: (§1)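 E. coli DH5α carrying pSC11 (PlasI-lacZ translational fusion) and pJN105L (PBAD-lasR) was grown overnight in LB with ampicillin (100 μg/ml) and gentamicin (15 μg/ml), then diluted to OD600 0.150. Arabinose (0.2% w/v), 3-oxo-C12-AHL (2 μM) and test compound or DMSO were added. Cultures were shaken 3 h at 37 °C. β-Galactosidase activity was read in Miller units and expressed as % of the solvent sample. Triplicates per biological replicate, repeated at least twice; paired two-tailed t-test.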
# [2] = target: 3-(3-hydroxydecanoyloxy)decanoate synthase (Pseudomonas aeruginosa (strain ATCC 15692 / PAO1 / 1C / PRS 101 / LMG12228)) (UniProt Q51559); experiment: Modulation of Pseudomonas aeruginosa lacZ-fused rhlA expressed in Escherichia coli DH5alpha co-expressing Ptac-rhlR assessed as C4-AHL-induced effect at 0.40 mM after 4 hrs by beta-galactosidase assay relative to control
# In short: (§2)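 rhl reporter: E. coli DH5α carrying pECP61.5 (Ptac-rhlR, PrhlA-lacZ) was grown overnight in LB with ampicillin (100 μg/ml) only, then diluted to OD600 0.150. It was induced with 1 mM IPTG, and 2 μM C4-HSL plus compound or DMSO were added at OD600 1.0. Cultures were shaken 4 h at 37 °C. β-Galactosidase activity was read in Miller units as % of the solvent sample. Triplicates per biological replicate, at least two repeats; paired two-tailed t-test.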
# [3] = target: 3-(3-hydroxydecanoyloxy)decanoate synthase (Pseudomonas aeruginosa (strain ATCC 15692 / PAO1 / 1C / PRS 101 / LMG12228)) (UniProt Q51559); experiment: Modulation of Pseudomonas aeruginosa lacZ-fused rhlA expressed in Escherichia coli DH5alpha co-expressing Ptac-rhlR assessed as C4-AHL-induced effect at 0.20 mM after 4 hrs by beta-galactosidase assay relative to control; in short: as §2
# [4] = target: 3-(3-hydroxydecanoyloxy)decanoate synthase (Pseudomonas aeruginosa (strain ATCC 15692 / PAO1 / 1C / PRS 101 / LMG12228)) (UniProt Q51559); experiment: Modulation of Pseudomonas aeruginosa lacZ-fused rhlA expressed in Escherichia coli DH5alpha co-expressing Ptac-rhlR assessed as C4-AHL-induced effect at 0.61 mM after 4 hrs by beta-galactosidase assay relative to control
# In short: (§3)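 E. coli DH5α carrying pECP61.5 (Ptac-rhlR, PrhlA-lacZ), grown overnight in LB with ampicillin 100 μg/ml and diluted to OD600 0.150. At OD600 1.0, 1 mM IPTG, 2 μM C4-HSL and compound or DMSO were added. Cultures were shaken 4 h at 37 °C, then β-galactosidase was read in Miller units. Activity is % of solvent sample, from triplicates per biological replicate, with at least two repeats.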
# [5] = target: T1, Acyl-homoserine-lactone synthase (Pseudomonas aeruginosa (strain ATCC 15692 / PAO1 / 1C / PRS 101 / LMG12228)); experiment: Modulation of Pseudomonas aeruginosa lacZ-fused lasI expressed in Escherichia coli DH5alpha co-expressing pBAD-lasR assessed as 3-oxo-C12-AHL-induced effect at 0.61 mM after 3 hrs by beta-galactosidase assay relative to control; in short: as §1
# [6] = target: T1, Acyl-homoserine-lactone synthase (Pseudomonas aeruginosa (strain ATCC 15692 / PAO1 / 1C / PRS 101 / LMG12228)); experiment: Modulation of Pseudomonas aeruginosa lacZ-fused lasI expressed in Escherichia coli DH5alpha co-expressing pBAD-lasR assessed as 3-oxo-C12-AHL-induced effect at 0.40 mM after 3 hrs by beta-galactosidase assay relative to control; in short: as §1
# [7] = target: 3-(3-hydroxydecanoyloxy)decanoate synthase (Pseudomonas aeruginosa (strain ATCC 15692 / PAO1 / 1C / PRS 101 / LMG12228)) (UniProt Q51559); experiment: Modulation of Pseudomonas aeruginosa lacZ-fused rhlA expressed in Escherichia coli DH5alpha co-expressing Ptac-rhlR assessed as C4-AHL-induced effect at 0.81 mM after 4 hrs by beta-galactosidase assay relative to control; in short: as §3
# [8] = target: T1, Acyl-homoserine-lactone synthase (Pseudomonas aeruginosa (strain ATCC 15692 / PAO1 / 1C / PRS 101 / LMG12228)); experiment: Modulation of Pseudomonas aeruginosa lacZ-fused lasI expressed in Escherichia coli DH5alpha co-expressing pBAD-lasR assessed as 3-oxo-C12-AHL-induced effect at 0.20 mM after 3 hrs by beta-galactosidase assay relative to control; in short: as §1
# [9] = target: 3-(3-hydroxydecanoyloxy)decanoate synthase (Pseudomonas aeruginosa (strain ATCC 15692 / PAO1 / 1C / PRS 101 / LMG12228)) (UniProt Q51559); experiment: Modulation of Pseudomonas aeruginosa lacZ-fused rhlA expressed in Escherichia coli DH5alpha co-expressing Ptac-rhlR assessed as C4-AHL-induced effect at 0.52 mM after 4 hrs by beta-galactosidase assay relative to control; in short: as §2
# [10] = target: T1, Acyl-homoserine-lactone synthase (Pseudomonas aeruginosa (strain ATCC 15692 / PAO1 / 1C / PRS 101 / LMG12228)); experiment: Modulation of Pseudomonas aeruginosa lacZ-fused lasI expressed in Escherichia coli DH5alpha co-expressing pBAD-lasR assessed as 3-oxo-C12-AHL-induced effect at 0.17 mM after 3 hrs by beta-galactosidase assay relative to control; in short: as §1
# [11] = target: T1, Acyl-homoserine-lactone synthase (Pseudomonas aeruginosa (strain ATCC 15692 / PAO1 / 1C / PRS 101 / LMG12228)); experiment: Modulation of Pseudomonas aeruginosa lacZ-fused lasI expressed in Escherichia coli DH5alpha co-expressing pBAD-lasR assessed as 3-oxo-C12-AHL-induced effect at 0.52 mM after 3 hrs by beta-galactosidase assay relative to control; in short: as §1
# [12] = target: 3-(3-hydroxydecanoyloxy)decanoate synthase (Pseudomonas aeruginosa (strain ATCC 15692 / PAO1 / 1C / PRS 101 / LMG12228)) (UniProt Q51559); experiment: Modulation of Pseudomonas aeruginosa lacZ-fused rhlA expressed in Escherichia coli DH5alpha co-expressing Ptac-rhlR assessed as C4-AHL-induced effect at 0.69 mM after 4 hrs by beta-galactosidase assay relative to control; in short: as §3
# [13] = target: 3-(3-hydroxydecanoyloxy)decanoate synthase (Pseudomonas aeruginosa (strain ATCC 15692 / PAO1 / 1C / PRS 101 / LMG12228)) (UniProt Q51559); experiment: Modulation of Pseudomonas aeruginosa lacZ-fused rhlA expressed in Escherichia coli DH5alpha co-expressing Ptac-rhlR assessed as C4-AHL-induced effect at 0.35 mM after 4 hrs by beta-galactosidase assay relative to control; in short: as §2
# [14] = target: 3-(3-hydroxydecanoyloxy)decanoate synthase (Pseudomonas aeruginosa (strain ATCC 15692 / PAO1 / 1C / PRS 101 / LMG12228)) (UniProt Q51559); experiment: Modulation of Pseudomonas aeruginosa lacZ-fused rhlA expressed in Escherichia coli DH5alpha co-expressing Ptac-rhlR assessed as C4-AHL-induced effect at 0.17 mM after 4 hrs by beta-galactosidase assay relative to control; in short: as §2
# [15] = target: T1, Acyl-homoserine-lactone synthase (Pseudomonas aeruginosa (strain ATCC 15692 / PAO1 / 1C / PRS 101 / LMG12228)); experiment: Modulation of Pseudomonas aeruginosa lacZ-fused lasI expressed in Escherichia coli DH5alpha co-expressing pBAD-lasR assessed as 3-oxo-C12-AHL-induced effect at 0.35 mM after 3 hrs by beta-galactosidase assay relative to control; in short: as §1
# [16] = target: T1, Acyl-homoserine-lactone synthase (Pseudomonas aeruginosa (strain ATCC 15692 / PAO1 / 1C / PRS 101 / LMG12228)); experiment: Modulation of Pseudomonas aeruginosa lacZ-fused lasI expressed in Escherichia coli DH5alpha co-expressing pBAD-lasR assessed as 3-oxo-C12-AHL-induced effect at 0.69 mM after 3 hrs by beta-galactosidase assay relative to control; in short: as §1
# [17] = target: 3-(3-hydroxydecanoyloxy)decanoate synthase (Pseudomonas aeruginosa (strain ATCC 15692 / PAO1 / 1C / PRS 101 / LMG12228)) (UniProt Q51559); experiment: Modulation of Pseudomonas aeruginosa lacZ-fused rhlA expressed in Escherichia coli DH5alpha co-expressing Ptac-rhlR assessed as C4-AHL-induced effect at 0.50 mM after 4 hrs by beta-galactosidase assay relative to control; in short: as §2
# [18] = target: 3-(3-hydroxydecanoyloxy)decanoate synthase (Pseudomonas aeruginosa (strain ATCC 15692 / PAO1 / 1C / PRS 101 / LMG12228)) (UniProt Q51559); experiment: Modulation of Pseudomonas aeruginosa lacZ-fused rhlA expressed in Escherichia coli DH5alpha co-expressing Ptac-rhlR assessed as C4-AHL-induced effect at 0.67 mM after 4 hrs by beta-galactosidase assay relative to control; in short: as §3
# [19] = target: T1, Acyl-homoserine-lactone synthase (Pseudomonas aeruginosa (strain ATCC 15692 / PAO1 / 1C / PRS 101 / LMG12228)); experiment: Modulation of Pseudomonas aeruginosa lacZ-fused lasI expressed in Escherichia coli DH5alpha co-expressing pBAD-lasR assessed as 3-oxo-C12-AHL-induced effect at 0.33 mM after 3 hrs by beta-galactosidase assay relative to control; in short: as §1
# [20] = target: T1, Acyl-homoserine-lactone synthase (Pseudomonas aeruginosa (strain ATCC 15692 / PAO1 / 1C / PRS 101 / LMG12228)); experiment: Modulation of Pseudomonas aeruginosa lacZ-fused lasI expressed in Escherichia coli DH5alpha co-expressing pBAD-lasR assessed as 3-oxo-C12-AHL-induced effect at 0.50 mM after 3 hrs by beta-galactosidase assay relative to control; in short: as §1
# [21] = target: 3-(3-hydroxydecanoyloxy)decanoate synthase (Pseudomonas aeruginosa (strain ATCC 15692 / PAO1 / 1C / PRS 101 / LMG12228)) (UniProt Q51559); experiment: Modulation of Pseudomonas aeruginosa lacZ-fused rhlA expressed in Escherichia coli DH5alpha co-expressing Ptac-rhlR assessed as C4-AHL-induced effect at 0.33 mM after 4 hrs by beta-galactosidase assay relative to control; in short: as §2
# [22] = target: T1, Acyl-homoserine-lactone synthase (Pseudomonas aeruginosa (strain ATCC 15692 / PAO1 / 1C / PRS 101 / LMG12228)); experiment: Modulation of Pseudomonas aeruginosa lacZ-fused lasI expressed in Escherichia coli DH5alpha co-expressing pBAD-lasR assessed as 3-oxo-C12-AHL-induced effect at 0.67 mM after 3 hrs by beta-galactosidase assay relative to control; in short: as §1
smiles,measurement,setting,value
CCCCCCSC[C@H]1NC(=O)[C@H](O)[C@@H]1O,Activity,[1],68%
same,Activity,[2],129%
same,Activity,[3],132%
same,Activity,[4],148%
same,Activity,[5],79%
same,Activity,[6],78%
same,Activity,[7],161%
same,Activity,[8],96%
CCCCCCCCCSC[C@H]1NC(=O)[C@H](O)[C@@H]1O,Activity,[9],115%
same,Activity,[10],93%
same,Activity,[11],80%
same,Activity,[12],135%
same,Activity,[13],117%
same,Activity,[14],106%
same,Activity,[15],87%
same,Activity,[16],63%
CCCCCCCCCCCCSC[C@@H]1CCC(=O)N1,Activity,[17],109%
same,Activity,[18],106%
same,Activity,[19],32%
same,Activity,[20],18%
same,Activity,[10],52%
same,Activity,[21],106%
same,Activity,[14],103%
same,Activity,[22],11%
